The values below come from ChEMBL document CHEMBL1649550, “Antibacterial properties and mode of action of a short acyl-lysyl oligomer” (2009).

The source made the active and inactive calls. No cut-off for these calls is given here.

The test system of the assay is Staphylococcus aureus. Nature of the assay: Antibacterial activity against Staphylococcus aureus ATCC 29213 assessed as disruption of plasma membrane permeability at 4 times MIC by ethidium bromide uptake assay. The format is functional, organism-based. Put shortly:
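S. aureus grown overnight in LB at 37°C to OD620 of 1, washed twice in PBS and resuspended in PBS with 0.5% glucose, then 10 min at 37°C. Cells added to EtBr (final 1.0 μg/ml) with compound (serial twofold concentrations), Triton 0.01% final, or antibiotic at 4× MIC. Fluorescence followed over time (ex 530, em 645 nm).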
Take GENTAMICIN: the outcome was inactive. For `O=C(O)c1cn(C2CC2)c2cc(N3CCNCC3)c(F)cc2c1=O` the value was “inactive”; for `CN(C)[C@@H]1C(O)=C(C(N)=O)C(=O)[C@@]2(O)C(O)=C3C(=O)c4c(O)cccc4[C@@](C)(O)[C@H]3C[C@@H]12`, “inactive”.
